Assay outcomes (PubChem)
KCNQ1 pot: potentiators or activators of human KCNQ1 potassium channel; B-score at 10 µM; actives 0.35% (n = 310,000); P51787; CHO-K1 KCNQ1, thallium flux FluxOR fluorescence; active compounds read high; AID 2648;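 active = fluorescence ratio B-score, a plate-corrected score, at least three library SD, with initial intensity B-score within 5 SD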
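assay system = CHO-K1 cells stably expressing KCNQ1 | medium = assay buffer, equal DMSO in all wells | timing = 37 °C overnight plating, 90-min dark dye load, 20-min compound pretreatment | measured by = kinetic FluxOR thallium fluorescence, 10-s 1-Hz baseline, 110-s post-stimulus read | measure = fluorescence change relative to baseline, converted to B score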
KCNQ1 block: blocks the human KCNQ1 potassium channel; CHO-K1 KCNQ1, FluxOR thallium flux fluorescence; active compounds read high; B-score at 10 µM; P51787; actives 1.3% (n = 310,000);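 active = compounds whose thallium flux B-score, printed positive for inhibition, exceeds three library SD while starting fluorescence stays within three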;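 note: channel opened by potassium depolarization with thallium stimulus after 20 min compound exposure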
KCNK9 block: blocks the human KCNK9 two-pore domain potassium channel; Q9NPC2; HEK293 KCNK9, FluxOR thallium flux fluorescence; active compounds read low; B-score at 10 µM; actives 1.2% (n = 310,000); AID 488922;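 active = ratio B-score over 3 SD below the library mean, with starting fluorescence within 5 SD of its mean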;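 note: negative B-score means less thallium flux so channel inhibition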
KCNK3 inh: human KCNK3 channel inhibition, primary screen; O14649; actives 0.84% (n = 340,000); CHO-KCNK3 thallium flux, FluxOR fluorescence; active compounds read low; B-score at 10 µM;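 active = B-score under library mean minus 4 SD, starting fluorescence ratio at most library mean plus 5 SD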;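 note: more negative B-score means stronger inhibition of thallium flux through KCNK3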
Target sequence (O14649 whole entry, looked up): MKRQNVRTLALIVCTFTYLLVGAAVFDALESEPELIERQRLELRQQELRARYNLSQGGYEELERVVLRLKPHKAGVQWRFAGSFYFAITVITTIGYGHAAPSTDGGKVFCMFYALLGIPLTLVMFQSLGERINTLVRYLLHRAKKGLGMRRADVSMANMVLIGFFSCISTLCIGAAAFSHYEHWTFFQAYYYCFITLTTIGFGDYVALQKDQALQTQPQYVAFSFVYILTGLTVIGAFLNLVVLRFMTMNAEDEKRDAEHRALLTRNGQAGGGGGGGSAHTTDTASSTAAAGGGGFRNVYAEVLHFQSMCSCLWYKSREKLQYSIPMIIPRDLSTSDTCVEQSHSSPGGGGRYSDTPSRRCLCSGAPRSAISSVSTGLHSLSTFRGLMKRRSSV
hERG rescue: hERG (human) protection from proarrhythmic block; actives 0.51% (n = 310,000); Q12809; activation (rescue from dofetilide block), less the hit threshold, % at 10 µM; CHO-hERG, FluxOR thallium flux, dofetilide IC70 present;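 active = activation above the mean of controls blocked by dofetilide plus 5 SD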;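 note: thallium influx through hERG after potassium depolarization seen as dye fluorescence rise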
Kir21 inh: inhibitors of mouse Kir2.1 inward-rectifier potassium channel; P35561; HEK293-Kir2.1, FluxOR thallium flux fluorescence; active compounds read low; B-score at 10 µM; actives 0.85% (n = 310,000); AID 1672;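 active = fluorescence ratio B-score at or below minus 3 SD of library scores, with starting-brightness B-score within 2 SD, cut at about -4.2 in these data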;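 note: channel flux triggered by added potassium and thallium sulfate stimulus; B-score of peak minus minimum fluorescence over baseline after thallium stimulus; more negative B-score means stronger Kir2.1 block with less thallium influx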
Starred values were filed as active, the others as inactive. A selection: hits, their analogues and other compounds. The true share with any hit is near 3.7%.

How did Cc1nc(SCc2cccc(F)c2)c2oc3ccccc3c2n1 do in these assays?
KCNQ1 pot: inactive; KCNQ1 block: inactive; KCNK9 block: inactive; KCNK3 inh: inactive; hERG rescue: 5.0*; Kir21 inh: 0.21

Results for COc1cccc(CC2(CO)CCN(Cc3ccc4cccc(F)c4n3)CC2)c1 ?
KCNQ1 pot: inactive; KCNQ1 block: inactive; KCNK9 block: inactive; KCNK3 inh: inactive; hERG rescue: -19; Kir21 inh: -0.27

How did Cc1ccc(-c2cc(-c3ccc(Cl)cc3)c(C#N)c(N)n2)o1 do in these assays?
KCNQ1 pot: inactive; KCNQ1 block: inactive; KCNK9 block: inactive; KCNK3 inh: inactive; hERG rescue: -13; Kir21 inh: -4.5*

How did O=C(O)CCn1c(SCc2ccccc2)nc2ccccc21 do in these assays?
KCNQ1 pot: inactive; KCNQ1 block: inactive; KCNK9 block: inactive; KCNK3 inh: inactive; hERG rescue: -3; Kir21 inh: 0.68

How did COc1ccc(C2Nc3ccccc3C(=O)N2Cc2ccco2)cc1CN1C(=O)c2ccccc2C1=O (centres undefined) do in these assays?
KCNQ1 pot: inactive; KCNQ1 block: inactive; KCNK9 block: inactive; KCNK3 inh: inactive; hERG rescue: -10; Kir21 inh: 1.8

What do the screens show for `COc1cc(/C=C2\C(=O)ON=C2c2ccc(Cl)cc2)ccc1O`?
KCNQ1 pot: inactive; KCNQ1 block: inactive; KCNK9 block: inactive; KCNK3 inh: inactive; hERG rescue: -10; Kir21 inh: -4.8*

What do the screens show for `CC12CCC(C(=O)N(CSC(=S)N/N=C\c3ccccc3)C1=O)C2(C)C` (centres undefined)?
KCNQ1 pot: 15*; KCNQ1 block: inactive; KCNK9 block: inactive; KCNK3 inh: inactive; hERG rescue: 1; Kir21 inh: 0.07

How did CCNC(=S)Nc1scc(-c2ccccc2)c1C(=O)OCC do in these assays?
KCNQ1 pot: 23*; KCNQ1 block: inactive; KCNK9 block: inactive; KCNK3 inh: inactive; hERG rescue: 6.0*; Kir21 inh: 0.29

Results for COc1ccc(CN2CCN(Cc3ccc(Br)cc3)CC2)c(OC)c1OC ?
KCNQ1 pot: inactive; KCNQ1 block: inactive; KCNK9 block: inactive; KCNK3 inh: inactive; hERG rescue: 0; Kir21 inh: -4.8*

How did COc1cc(CNC(C)(C)CO)cc(Br)c1OCc1ccc(Cl)cc1 do in these assays?
KCNQ1 pot: inactive; KCNQ1 block: inactive; KCNK9 block: inactive; KCNK3 inh: inactive; hERG rescue: -21; Kir21 inh: -4.8*

What do the screens show for `O=C(Cn1c(CO)nc2ccccc21)Nc1ccc2c(c1)OCCCO2`?
KCNK3 inh: inactive

How did Cc1cccc(C)c1NC(=O)CNC(=O)CCCc1c[nH]c2ccccc12 do in these assays?
KCNQ1 pot: inactive; KCNQ1 block: inactive; KCNK9 block: inactive; KCNK3 inh: inactive; hERG rescue: -20; Kir21 inh: -1.2

What do the screens show for `Fc1cccc2sc(Nc3nc4cc5c(cc4s3)OCO5)nc12`?
KCNQ1 pot: inactive; KCNQ1 block: inactive; KCNK9 block: inactive; KCNK3 inh: inactive; hERG rescue: 13*; Kir21 inh: 0.95

What do the screens show for `COC(=O)c1sc(S(=O)(=O)NCc2ccccc2)c(C(=O)OC)c1C`?
KCNQ1 pot: inactive; KCNQ1 block: inactive; KCNK9 block: inactive; KCNK3 inh: inactive; hERG rescue: -15; Kir21 inh: -5.2*

Results for Cc1nc(CNC(=O)C2CCC(=O)N(Cc3cccc(F)c3)C2)sc1C (centres undefined) ?
KCNQ1 pot: inactive; KCNQ1 block: inactive; KCNK9 block: inactive; KCNK3 inh: inactive; hERG rescue: -4; Kir21 inh: -0.51

What do the screens show for `Cc1ccc(NC(=O)COC(=O)Cc2c[nH]c3ccccc23)cc1F`?
KCNK3 inh: inactive

What do the screens show for `COc1cc(OC)cc(C(=O)Nc2ccc(N3CCOCC3)cc2N2CCOCC2)c1`?
KCNK3 inh: inactive

How did Cc1cc(C)n2nc(SCC(=O)N3CCC(C)CC3)nc2n1 do in these assays?
KCNK3 inh: inactive

How did CCOc1ccc(C(=O)Nc2nnc(NC(=S)Nc3ccccc3)s2)cc1 do in these assays?
KCNQ1 pot: inactive; KCNQ1 block: inactive; KCNK9 block: inactive; KCNK3 inh: inactive; hERG rescue: -18; Kir21 inh: 0.34

What do the screens show for `COc1ccc(-n2cc(C(=O)c3cc(Cl)ccc3O)cc(C#N)c2=O)cc1`?
KCNQ1 pot: inactive; KCNQ1 block: 6*; KCNK9 block: inactive; KCNK3 inh: inactive; hERG rescue: -3; Kir21 inh: 0.5

What do the screens show for `c1ccc(Nc2ncnc3sc4c(c23)CCC4)cc1`?
KCNQ1 pot: inactive; KCNQ1 block: inactive; KCNK9 block: inactive; KCNK3 inh: inactive; hERG rescue: 5.2*; Kir21 inh: 0.92

How did COc1ccc(NC(=O)COc2ccc(N(C)S(=O)(=O)c3ccc(Cl)cc3)cc2)cc1OC do in these assays?
KCNQ1 pot: inactive; KCNQ1 block: 10*; KCNK9 block: inactive; KCNK3 inh: inactive; hERG rescue: -23; Kir21 inh: 2.2

Results for O=C(/C=C/c1ccccc1[N+](=O)[O-])NCCCN1CCCC1=O ?
KCNQ1 pot: inactive; KCNQ1 block: inactive; KCNK9 block: inactive; KCNK3 inh: inactive; hERG rescue: -11; Kir21 inh: -0.31

What do the screens show for `N/C(=N\OC(=O)c1ccccc1Br)c1ccc([N+](=O)[O-])cc1`?
KCNQ1 pot: inactive; KCNQ1 block: inactive; KCNK9 block: inactive; KCNK3 inh: inactive; hERG rescue: -4; Kir21 inh: -0.27

How did C=CCNC(=O)COC(=O)c1ccc(Cl)c(S(=O)(=O)N(Cc2ccccc2)c2ccccc2)c1 do in these assays?
KCNQ1 pot: inactive; KCNQ1 block: 6*; KCNK9 block: inactive; KCNK3 inh: inactive; hERG rescue: -7; Kir21 inh: 0.29

Results for COc1ccccc1NC(=O)COC(=O)Cc1c[nH]c2ccccc12 ?
KCNQ1 pot: inactive; KCNQ1 block: inactive; KCNK9 block: inactive; KCNK3 inh: inactive; hERG rescue: -14; Kir21 inh: -1.6

What do the screens show for `CCOc1ccc2oc(C(=O)Nc3nccs3)c(C)c2c1`?
KCNK3 inh: inactive

Results for Cc1cc(N/N=C\c2ccccc2)nc(-c2ccccc2O)n1 ?
KCNQ1 pot: inactive; KCNQ1 block: inactive; KCNK9 block: inactive; KCNK3 inh: inactive; hERG rescue: -6; Kir21 inh: -0.33
